Target: T1, Toll-like receptor 8 (Homo sapiens, UniProt Q9NR97)
T1 sequence (Q9NR97 whole entry): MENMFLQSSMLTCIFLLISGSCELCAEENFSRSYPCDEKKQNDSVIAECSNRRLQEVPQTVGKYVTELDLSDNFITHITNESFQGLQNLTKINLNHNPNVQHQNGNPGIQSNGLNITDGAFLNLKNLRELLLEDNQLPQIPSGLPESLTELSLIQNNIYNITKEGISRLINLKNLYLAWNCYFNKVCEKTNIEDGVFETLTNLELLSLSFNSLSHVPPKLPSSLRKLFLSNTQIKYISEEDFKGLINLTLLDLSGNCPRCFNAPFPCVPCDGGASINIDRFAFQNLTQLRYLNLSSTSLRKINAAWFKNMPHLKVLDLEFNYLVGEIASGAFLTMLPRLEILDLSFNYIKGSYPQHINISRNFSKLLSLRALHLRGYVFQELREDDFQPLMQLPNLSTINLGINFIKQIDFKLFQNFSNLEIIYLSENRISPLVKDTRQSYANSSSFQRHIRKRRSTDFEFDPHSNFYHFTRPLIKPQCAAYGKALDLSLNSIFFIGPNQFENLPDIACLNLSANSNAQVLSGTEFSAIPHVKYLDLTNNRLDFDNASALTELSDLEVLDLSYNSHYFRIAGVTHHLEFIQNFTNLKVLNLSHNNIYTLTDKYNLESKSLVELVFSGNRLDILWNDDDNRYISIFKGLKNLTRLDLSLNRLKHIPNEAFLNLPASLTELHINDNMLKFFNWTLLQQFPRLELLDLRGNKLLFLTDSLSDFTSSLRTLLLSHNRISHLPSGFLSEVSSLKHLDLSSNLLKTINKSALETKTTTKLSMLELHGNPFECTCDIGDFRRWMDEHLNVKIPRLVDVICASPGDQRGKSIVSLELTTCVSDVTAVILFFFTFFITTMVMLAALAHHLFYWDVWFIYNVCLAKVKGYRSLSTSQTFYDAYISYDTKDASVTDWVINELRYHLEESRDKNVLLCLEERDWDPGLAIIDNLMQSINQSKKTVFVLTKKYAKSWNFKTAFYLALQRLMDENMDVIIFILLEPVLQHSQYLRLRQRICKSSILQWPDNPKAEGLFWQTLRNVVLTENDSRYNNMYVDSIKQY
Assay: Agonist activity at TLR8 in human PBMC assessed as increase in TNF-alpha production after 16 hrs by immunoassay
Summary of the method: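 Freshly isolated human PBMC from venipuncture blood (informed consent), 10^5 cells/well, stimulated 16 h with graded concentrations of compound. Supernatants collected by centrifugation and cytokines quantified in duplicate with a multiplexed cytokine/chemokine magnetic bead array.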

## CCCCNc1nc(N)nc(C)c1CCCCN
  EC50: 9.26 µM

From ChEMBL document CHEMBL4428062, “Human Toll-like Receptor (TLR) 8-Specific Agonistic Activity in Substituted Pyrimidine-2,4-diamines” (J Med Chem, 2016)
